Converted amounts (≈) assume the structure as drawn.

One test has as its target Nucleic Acid. In words: Displacement of methyl green from DNA after 24 hrs by microtiter assay. Format: nucleic-acid assay. A digest of the protocol:
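Complex: DNA–methyl green reagent (20 mg/100 ml) in 0.05 M Tris-HCl pH 7.5 with 7.5 mM MgSO4, stirred 24 h at 37°. Samples dried from EtOH in wells, then complex added. A630 read at once and after 24 h dark at ambient temperature. Final corrected for initial, normalized to untreated complex. IC50 for 50% decrease by linear regression on semi-log plot; n = 3 to 5.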

Another test concerns Calf thymus DNA. In words: Displacement of ethidium bromide from calf thymus type 1 DNA after 4 hrs by microtiter assay.

The term IC50 denotes the midpoint of a concentration-inhibition curve. `CCOc1ccc(-c2nc3cc(-c4nc5cc(N6CCN(C)CC6)ccc5[nH]4)ccc3[nH]2)cc1`: the results for the IC50 on Nucleic Acid and in the test on Calf thymus DNA were 37 mg/L (≈ 81.8 µM) and 33 mg/L (≈ 72.9 µM), respectively.
With `COc1c(O)c2c(c3cc(C(=O)N4CCc5c4c(O)c(OC)c4[nH]c(C(=O)N6C[C@H]7C[C@@]78C6=CC(=O)c6[nH]cc(C)c68)cc54)[nH]c13)CCN2C(N)=O` [(+)-CC-1065], the IC50 on Nucleic Acid was 62 mg/L (≈ 88.1 µM); in the test on Calf thymus DNA, 26 mg/L (≈ 36.9 µM).
The corresponding values for `COC(=O)C(O)(c1cc2c(c3oc([C@]4(C)C[C@@H]4C)cc(=O)c13)C(=O)c1c(ccc([C@H]3C[C@](C)(N(C)C)[C@H](O[C@@H]4C[C@H](OC)[C@H](O)[C@@H](C)O4)[C@H](C)O3)c1O)C2=O)[C@H]1O[C@H](C)[C@@H](O)[C@@H](OC)[C@@H]1O` (some centres not stated) [ALTROMYCIN B] are 67 mg/L (≈ 72.5 µM) and 44 mg/L (≈ 47.6 µM).
Regarding `COc1cc2c(oc(=O)c3cc(C)cc(OC)c32)c2c([C@@H]3O[C@H](C)[C@H](O)[C@@](C)(O)[C@H]3O)ccc(O)c12` [CHRYSOMYCIN B], on Nucleic Acid, the IC50 came to 20 mg/L (≈ 40.3 µM).
For the compound `COc1cccc2c1C(=O)c1c(O)c3c(c(O)c1C2=O)C[C@@](O)(C(C)=O)C[C@@H]3O[C@H]1C[C@H](N)[C@H](O)[C@H](C)O1` [DAUNORUBICIN], the values for the IC50 on Nucleic Acid and with Calf thymus DNA were 30 mg/L (≈ 56.9 µM) and 2 mg/L (≈ 3.79 µM), respectively.
The corresponding values for `N=C(N)c1ccc(/N=N/Nc2ccc(C(=N)N)cc2)cc1` [DIMINAZENE] are 67 mg/L (≈ 238 µM) and 59 mg/L (≈ 210 µM).
The corresponding values for `C/C=C\C1OC1(C)c1cc(=O)c2c(C)cc3c(c2o1)C(=O)c1c(O)c([C@H]2C[C@](C)(N(C)C)[C@@H](OC(C)=O)[C@@H](C)O2)cc([C@@H]2C[C@H](N(C)C)[C@@H](O)[C@@H](C)O2)c1C3=O` (some centres not stated) [PLURAMYCIN] are 51 mg/L (≈ 66 µM) and 3.6 mg/L (≈ 4.66 µM).
The corresponding values for `C/C=C\C1OC1(C)c1cc(=O)c2c(C)cc3c(c2o1)C(=O)c1c(O)c([C@H]2C[C@@](C)(N(C)C)[C@H](O)[C@H](C)O2)cc([C@@H]2C[C@H](N(C)C)[C@@H](O)[C@@H](C)O2)c1C3=O` (some centres not stated) [RUBIFLAVIN] are 17 mg/L (≈ 23.3 µM) and 13 mg/L (≈ 17.8 µM).
Consider `Cn1cc(NC(=O)c2cc(NC(=O)c3cc(NC=O)cn3C)cn2C)cc1C(=O)NCCC(=N)N` [STALLIMYCIN], for which the IC50 on Nucleic Acid was 18 mg/L (≈ 37.4 µM); with Calf thymus DNA it was 4.3 mg/L (≈ 8.93 µM).

For the origin of these results see ChEMBL document CHEMBL1150052, “A colorimetric microassay for the detection of agents that interact with DNA” (J Nat Prod, 1992).
